The text below walks through data of ChEMBL document CHEMBL3992519 (J Med Chem, 2017).

Series [1] has as its target T1, Orexin/Hypocretin receptor type 1 (Homo sapiens, UniProt O43613).
T1 sequence (O43613 whole entry): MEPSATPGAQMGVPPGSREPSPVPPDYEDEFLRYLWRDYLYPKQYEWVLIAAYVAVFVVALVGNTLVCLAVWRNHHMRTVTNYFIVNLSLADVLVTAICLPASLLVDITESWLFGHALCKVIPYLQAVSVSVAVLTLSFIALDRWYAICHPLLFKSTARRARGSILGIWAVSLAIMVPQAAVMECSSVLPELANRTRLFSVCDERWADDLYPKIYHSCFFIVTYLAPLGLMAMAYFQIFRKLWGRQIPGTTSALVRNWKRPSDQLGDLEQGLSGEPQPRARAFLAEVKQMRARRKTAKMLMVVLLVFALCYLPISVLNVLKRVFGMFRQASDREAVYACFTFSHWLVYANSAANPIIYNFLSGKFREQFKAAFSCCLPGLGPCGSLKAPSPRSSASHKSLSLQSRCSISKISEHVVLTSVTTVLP
As to the kind of experiment: Antagonist activity at human OX1R expressed in CHOK1 cells assessed as inhibition of orexin A-induced intracellular calcium level preincubated for 15 mins followed by orexin A addition by Fura-2-AM dye based fluorescence assay. (In general: A change in cytosolic calcium serves as a functional read-out for many receptors and channels.)

Series [2] in a line: Solubility of the compound in water. Type of series: physicochemical. As to conditions: buffer.
The next series has as its target T2, Orexin receptor type 2 (Homo sapiens, UniProt O43614).
T2 sequence (O43614 whole entry): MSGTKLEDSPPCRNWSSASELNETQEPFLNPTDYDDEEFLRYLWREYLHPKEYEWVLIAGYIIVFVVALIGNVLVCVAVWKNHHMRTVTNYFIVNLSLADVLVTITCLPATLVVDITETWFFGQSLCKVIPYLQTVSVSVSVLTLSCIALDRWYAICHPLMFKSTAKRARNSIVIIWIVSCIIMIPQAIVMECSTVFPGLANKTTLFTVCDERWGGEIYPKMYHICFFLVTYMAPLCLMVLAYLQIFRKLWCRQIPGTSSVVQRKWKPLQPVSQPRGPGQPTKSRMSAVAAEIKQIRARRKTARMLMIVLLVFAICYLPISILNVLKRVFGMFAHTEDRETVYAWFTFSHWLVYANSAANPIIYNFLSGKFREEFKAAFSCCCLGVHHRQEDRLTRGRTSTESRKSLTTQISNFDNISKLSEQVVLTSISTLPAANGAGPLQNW
As to the kind of experiment: Antagonist activity at human OX2R expressed in CHOK1 cells assessed as inhibition of orexin A-induced intracellular calcium level preincubated for 15 mins followed by orexin A addition by Fura-2-AM dye based fluorescence assay. The series is classed as cell-based. As to conditions: for inhibition (INH): human. In outline: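 CHO cells expressing human OX1R or OX2R; calcium transient assay. IC50 came from concentration-response curves in at least three independent assays, each run in triplicate. Ki was derived by the Cheng-Prusoff equation and reported as mean ± SEM. […] Some compounds were tested as HCl, MeSO3H or 2H2SO4 salts.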

Series [3] is described as follows: Selectivity index, ratio of IC50 for human OX2R expressed in CHOK1 cells to IC50 for human OX1R expressed in CHOK1 cells.
Series [4] can be described thus: Solubility of the compound in saline. Type of series: physicochemical. The settings on record: buffer.
For series [5], the target named is Delta-type opioid receptor (Homo sapiens, UniProt P41143). As to the kind of experiment: Displacement of [3H]DPDPE from human delta opioid receptor expressed in CHO cell membranes by micro-beta scintillation counting method. Background: Loss of bound radioactivity is the signal in a displacement assay; it reports binding, not function.
Delta-type opioid receptor, sequence (P41143 whole entry): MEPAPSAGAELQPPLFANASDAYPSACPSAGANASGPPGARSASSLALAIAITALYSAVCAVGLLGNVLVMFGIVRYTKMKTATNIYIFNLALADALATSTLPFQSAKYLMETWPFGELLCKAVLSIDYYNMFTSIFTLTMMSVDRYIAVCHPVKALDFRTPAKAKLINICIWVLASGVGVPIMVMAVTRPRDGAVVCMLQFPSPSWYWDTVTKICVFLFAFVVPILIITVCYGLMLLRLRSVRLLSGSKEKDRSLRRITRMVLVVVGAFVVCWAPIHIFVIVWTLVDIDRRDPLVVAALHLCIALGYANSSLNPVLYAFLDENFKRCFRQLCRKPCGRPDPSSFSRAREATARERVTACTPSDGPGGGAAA
In series [6] the target is Kappa-type opioid receptor (Homo sapiens, UniProt P41145). Put plainly: Displacement of [3H]U69,593 from human kappa opioid receptor expressed in CHO cell membranes by micro-beta scintillation counting method.
Kappa-type opioid receptor, sequence (P41145 whole entry): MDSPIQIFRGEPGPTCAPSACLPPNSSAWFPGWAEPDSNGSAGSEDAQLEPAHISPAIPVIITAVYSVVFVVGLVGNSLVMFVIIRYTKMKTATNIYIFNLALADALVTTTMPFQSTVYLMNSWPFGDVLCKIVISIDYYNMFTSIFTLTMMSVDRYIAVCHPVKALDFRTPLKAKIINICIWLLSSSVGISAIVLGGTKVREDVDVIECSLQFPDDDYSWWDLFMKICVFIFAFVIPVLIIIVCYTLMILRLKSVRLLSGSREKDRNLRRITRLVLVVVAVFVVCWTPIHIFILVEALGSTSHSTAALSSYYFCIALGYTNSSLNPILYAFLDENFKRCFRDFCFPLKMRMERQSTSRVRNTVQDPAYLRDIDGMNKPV
Another series concerns the target Mu-type opioid receptor (Homo sapiens, UniProt P35372). Put plainly: Displacement of [3H]DAMGO from human mu opioid receptor expressed in CHO cell membranes by micro-beta scintillation counting method.
Series [7] has as its system Mus musculus. Put plainly: Reduction in morphine dependence expression in ICR mouse assessed as inhibition of naloxone-precipitated body weight loss at 10 mg/kg, ip administered 30 mins prior to first morphine injection each day for 5 days followed by naloxone challenge 2 hrs post last morphine dose measured over 60 mins. The series is classed as functional, organism-based.

For series [8], the system named is Mus musculus. Put plainly: Reduction in morphine dependence expression in ICR mouse assessed as inhibition of naloxone-precipitated jumping behavior at 10 mg/kg, ip administered 30 mins prior to first morphine injection each day for 5 days followed by naloxone challenge 2 hrs post last morphine dose measured over 60 mins. Type of series: functional, organism-based.

The subject of series [9] is Mus musculus. As to the kind of experiment: Reduction in morphine dependence expression in ICR mouse assessed as inhibition of naloxone-precipitated diarrhea at 10 mg/kg, ip administered 30 mins prior to first morphine injection each day for 5 days followed by naloxone challenge 2 hrs post last morphine dose measured over 60 mins. The series is classed as functional, organism-based.

In series [10] the target is T3, Orexin/Hypocretin receptor type 1 (Homo sapiens) (UniProt O43613).
T3 sequence (whole entry): T1 sequence (O43613 whole entry)

Calls of active or inactive are those of the source. The rule behind the calls is not given here.

Mu-type opioid receptor, sequence (P35372 whole entry): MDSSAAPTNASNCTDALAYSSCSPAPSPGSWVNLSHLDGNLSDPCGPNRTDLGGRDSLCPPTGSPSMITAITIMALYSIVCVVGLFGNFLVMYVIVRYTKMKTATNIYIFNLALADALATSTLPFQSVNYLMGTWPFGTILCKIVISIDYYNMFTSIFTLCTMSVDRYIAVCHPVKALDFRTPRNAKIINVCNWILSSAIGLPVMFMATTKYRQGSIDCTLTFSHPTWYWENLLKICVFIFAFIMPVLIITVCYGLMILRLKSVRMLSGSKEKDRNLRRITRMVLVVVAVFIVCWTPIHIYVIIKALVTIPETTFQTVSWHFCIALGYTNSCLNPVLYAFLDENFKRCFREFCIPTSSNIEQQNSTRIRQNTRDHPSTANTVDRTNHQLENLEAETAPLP

The term Ki denotes a dissociation constant, usually derived from enzyme kinetics or from competition with a known ligand. With `COc1ccc2c3c1O[C@H]1[C@H](N(C)C(=O)/C=C/c4ccoc4)CC[C@@]4(O)[C@@H](C2)N(C(=O)c2ccc(C)cc2)CC[C@]314`, the values for the Ki (in series [1]; on Orexin receptor type 2 (read-out: Ki)) were 14 nM and 725 nM, respectively. The solubility entry in series [2] and in series [4] was “Insoluble” throughout. Further, the “Ratio IC50” value in series [3] is reported as <88.4.
As for `COc1ccc2c3c1O[C@H]1[C@H](N(C)C(=O)/C=C/c4ccoc4)CC[C@@]4(O)[C@@H](C2)N(S(=O)(=O)c2ccccc2)CC[C@]314`, the Ki was 8.14 nM in series [1], > 1000 nM in series [5], > 1000 nM in series [6] and > 1000 nM on Mu-type opioid receptor. In addition, the solubility entry in series [2] and in series [4] was “Insoluble” in each case. Moreover, in series [3], the “Ratio IC50” value is recorded as <88.4.
For `CN(C(=O)/C=C/c1ccoc1)[C@@H]1CC[C@@]2(O)[C@H]3Cc4ccc(O)c5c4[C@@]2(CCN3CC2CC2)[C@H]1O5.Cl` [NALFURAFINE HYDROCHLORIDE], the Ki in series [1] amounted to 250 nM; in series [5] it was 693 nM; on Mu-type opioid receptor it was 5.99 nM. The solubility result in series [2] and in series [4] was “Insoluble” each time. For the same molecule, at Orexin receptor type 2, the “inhibition (INH)” value is recorded as “Not Active”.
Turning to `COc1ccc2c3c1O[C@H]1[C@H](N(C)C(=O)/C=C/c4ccoc4)CC[C@@]4(O)[C@@H](C2)N(C(=O)/C=C/c2ccccc2)CC[C@]314`, the Ki in [1] was 14 nM; in [5] it was > 1000 nM; in series [6], > 1000 nM; at Mu-type opioid receptor, > 1000 nM. Moreover, the solubility result in series [2] and in [4] was “Insoluble” throughout. For the same molecule, the “Ratio IC50” value in [3] is listed as <88.4.
As for `COc1ccc2c3c1O[C@H]1[C@H](N(C)C(=O)/C=C/c4ccccn4)CC[C@@]4(O)[C@@H](C2)N(S(=O)(=O)c2ccccc2N(C)C)CC[C@]314`, the inhibition result in the series with Mus musculus [7], in the series with Mus musculus [8] and in the series on Mus musculus [9] was “Active” each time.
As for `COc1ccc2c3c1O[C@H]1[C@H](N(C)C(=O)/C=C/c4ccoc4)CC[C@@]4(O)[C@@H](C2)N(S(=O)(=O)c2ccccc2[N+](=O)[O-])CC[C@]314`, the Ki in series [1] is 1.81 nM; on Orexin receptor type 2, “Not Active”. Also, the solubility result in series [2] and in series [4] was “Insoluble” in each case. For the same molecule, the “Ratio IC50” value in series [3] is on record as <88.4. The same molecule registered a Ke in [10] of 3.69 nM.
As to `COc1ccc2c3c1O[C@H]1[C@H](N(C)C(=O)/C=C/c4ccoc4)CC[C@@]4(O)[C@@H](C2)N(CC2CC2)CC[C@]314`, the Ki in series [1] amounted to 22.5 nM. Further, the “inhibition (INH)” value on Orexin receptor type 2 is listed as “Not Active”.
In the case of `Cc1cc(NC(=O)Nc2ccc(N(C)C)cc2)c2cc(F)cc(F)c2n1.Cl.Cl`, the Ki in series [1] was 18.9 nM; at Orexin receptor type 2 (read-out: Ki), 2070 nM; in series [5], > 1000 nM; in series [6] it was > 1000 nM; on Mu-type opioid receptor it was > 1000 nM. Further, the solubility entry in [2] and in series [4] was “Insoluble” throughout. Also, the “Ratio IC50” value in [3] was <88.4.
For the molecule `COc1ccc2c3c1O[C@H]1[C@H](N(C)C(=O)/C=C/c4ccccn4)CC[C@@]4(O)[C@@H](C2)N(S(=O)(=O)c2ccccc2N(C)C)CC[C@]314.O=S(=O)(O)O.O=S(=O)(O)O`, the Ki (in [5]; in [6]; on Mu-type opioid receptor) was > 1000 nM throughout.
For `COc1ccc2c3c1O[C@H]1[C@H](N(C)C(=O)/C=C/c4ccoc4)CC[C@@]4(O)[C@@H](C2)N(S(=O)(=O)c2ccc(N(C)C)cc2)CC[C@]314.Cl`, the Ki is 12.9 nM in series [1], > 1000 nM in series [5], > 1000 nM in [6] and > 1000 nM at Mu-type opioid receptor. Moreover, the solubility entry in series [2] and in series [4] was “Insoluble” throughout. The “Ratio IC50” value in [3] was <88.4.
Regarding `COc1ccc2c3c1O[C@H]1[C@H](N(C)C(=O)/C=C/c4ccoc4)CC[C@@]4(O)[C@@H](C2)N(C(=O)C2CC2)CC[C@]314`, the Ki in series [1] was 12 nM; in series [5] it was > 1000 nM; in series [6] it was > 1000 nM; at Mu-type opioid receptor, > 1000 nM. Besides, the solubility result in [2] and in series [4] was “Insoluble” each time. Further, the “Ratio IC50” value in series [3] is <88.4.
Turning to `COc1ccc2c3c1O[C@H]1[C@H](N(C)C(=O)/C=C/c4ccoc4)CC[C@@]4(O)[C@@H](C2)N(S(=O)(=O)c2cccc(Cl)c2)CC[C@]314`, in series [1], the Ki was 3.47 nM. For the same molecule, the solubility result in series [2] and in series [4] was “Insoluble” throughout. In addition, the “Ratio IC50” value in series [3] was <88.4.
Regarding `COc1ccc2c3c1O[C@H]1[C@H](N(C)C(=O)/C=C/c4ccoc4)CC[C@@]4(O)[C@@H](C2)N(S(=O)(=O)c2ccc(C(F)(F)F)cc2)CC[C@]314`, the Ki in series [1] was found to be 12.6 nM. In addition, the solubility result in [2] and in [4] was “Insoluble” throughout. The “Ratio IC50” value in series [3] is listed as <88.4.
Consider `COc1ccc2c3c1O[C@H]1[C@H](N(C)C(=O)/C=C/c4ccoc4)CC[C@@]4(O)[C@@H](C2)N(S(=O)(=O)c2cccc(Br)c2)CC[C@]314`, for which, in series [1], the Ki was determined as 2.27 nM. Also, the solubility entry in series [2] and in [4] was “Insoluble” each time. Further, the “Ratio IC50” value in [3] is reported as <88.4.
Regarding `COc1ccc2c3c1O[C@H]1[C@H](N(C)C(=O)/C=C/c4ccoc4)CC[C@@]4(O)[C@@H](C2)N(S(=O)(=O)c2cccc(F)c2)CC[C@]314`, the Ki in series [1] was found to be 7.6 nM. The solubility result in series [2] and in [4] was “Insoluble” in each case. Also, the “Ratio IC50” value in [3] is <88.4.
As for `CN(C)c1ccc(S(=O)(=O)N2CC[C@]34c5c6ccc(O)c5O[C@H]3[C@H](N(C)C(=O)/C=C/c3ccoc3)CC[C@@]4(O)[C@H]2C6)cc1`, the values for the Ki (in [5]; in [6]; at Mu-type opioid receptor) were > 1000 nM, 200 nM and 971 nM, respectively.
As for `CN(C(=O)/C=C/c1ccoc1)[C@@H]1CC[C@@]2(O)[C@H]3Cc4cccc5c4[C@@]2(CCN3CC2CC2)[C@H]1O5`, the Ki in series [1] stood at 1240 nM. Besides, the “inhibition (INH)” value at Orexin receptor type 2 is “Not Active”.
`COc1ccc2c3c1O[C@H]1[C@H](N(C)C(=O)/C=C/c4ccoc4)CC[C@@]4(O)[C@@H](C2)N(C(=O)OC(C)(C)C)CC[C@]314`: the Ki in [1] is 4.15 nM; in series [5], > 1000 nM; in series [6], 184 nM; on Mu-type opioid receptor, > 1000 nM. Besides, the solubility entry in series [2] and in series [4] was “Insoluble” in each case. In series [3], the “Ratio IC50” value is reported as <88.4.
Consider `COc1ccc2c3c1O[C@H]1[C@H](N(C)C(=O)/C=C/c4ccoc4)CC[C@@]4(O)[C@@H](C2)N(S(=O)(=O)c2ccccc2F)CC[C@]314`, for which the Ki in series [1] was found to be 2.07 nM. In addition, the solubility result in [2] and in series [4] was “Insoluble” in each case. For the same molecule, the “Ratio IC50” value in series [3] is recorded as <88.4.
For `COc1ccc2c3c1O[C@H]1[C@H](N(C)C(=O)/C=C/c4ccoc4)CC[C@@]4(O)[C@@H](C2)N(S(=O)(=O)c2ccccc2C(F)(F)F)CC[C@]314`, the Ki in series [1] came to 2.05 nM. Besides, the solubility entry in series [2] and in series [4] was “Insoluble” in each case. Also, in series [3], the “Ratio IC50” value was <88.4.
